Experimental findings from PubChem BioAssay are described below.

Test [1] is described as follows: reduced viability of SK-BR-3 breast cancer cells – cell-based, 24 h, human, pilot screen (AID 572;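 active = viability at or below 10% of carrier control in both of two separate runs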;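 also: compound exposure lasted between 18 and 24 h rather than exactly 24 h; 100% = carrier-treated control wells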). The conditions noted are these: SK-BR-3 viability, CellTiter-Glo luminescence, at 10 µM, stronger effect = lower value.
The nature of test [2]: HUVEC growth inhibition – cell-based, human, primary screen (AID 575).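 Also: 100% = median of untreated cell wells with 0.1% DMSO on each plate.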 Particulars: HUVEC proliferation, CellTiter-Glo luminescence, 72 h; at 10 µM; stronger effect = lower value. In short, it runs like this: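 system = HUVEC primary cells | amount = 1250 cells/well | buffer or medium = supplemented EBM, 2% fetal bovine serum | dosing = single-point 10 µM, DMSO 0.1% final | times = 72 h compound incubation | detection = CTG luminescence | read-out = % viability relative to median vehicle-well signal on each plate | control set = vehicle and MePR control wells | format = collagen-coated 384-well format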

Test [3] is described as follows: MRP1 drug-resistance reversers in H69AR cells – cell-based, doxorubicin co-treatment, pilot screen (AID 601;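 active = viability loss from added drug above about 55%, and viability with drug at most 40%, in both replicates, limit read from the data, passing the limit was not always enough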). Particulars: CellTiter-Glo, 72 h, at 10 µM; for differential viability (reversal): stronger effect = higher value.
A short description of test [4]: yeast transport mutant growth inhibition pilot in 384-well plates, post-Golgi transport modulator project (AID 636; in the data active = inhibition above about 31%). The conditions noted are these: absorbance 615 nm, about 18 h, stronger effect = higher value.
A short description of test [5]: growth suppression of yeast trafficking mutant, preliminary HTS, modulators of trafficking downstream of Golgi apparatus project, 1536-format plate, OD 615 nm (AID 637; in the data active = inhibition above about 30%). The conditions noted are these: yeast transport mutant growth, absorbance 615 nm, 18 h; stronger effect = higher value.
Test [6] is described as follows: H69AR cell proliferation blockers – human, duplicate replicates, primary screen (AID 580;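 active = viability at or under a set limit in both replicates, limit being median viability minus 3 SD, cut at about 48% in these data, passing the limit was not always enough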;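 also: 100% = mean luminescence of untreated wells and 0% = no signal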). Particulars: H69AR lung tumor cells viability, ATP luminescence, 72 h; at 10 µM; stronger effect = lower value.
[7] abbreviates: H69AR cells + 2 uM doxorubicin, measured here: viability with 2 uM doxorubicin, stronger effect = lower value.
Setting [8] is: H69AR cells, compound alone cytotoxicity.

Activity calls are given as the source filed them.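 The calls were made as follows, unless noted: active = viability at or below 30% in both replicate assays; inconclusive = viability at or below 30% in just one of the two assays; inactive = the rest.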

Regarding `CCCn1nc(NC(=O)c2cccs2)c2cc3cc(OC)ccc3nc21`, the viability is 102% (inactive) in test [1], 56.4% (inactive) in test [2], 81.8% in test [3] (setting [7]) and 63.1% in test [3] (setting [8]). Also, the differential viability (reversal) in test [3] (H69AR cells + 2 uM doxorubicin) is -18.7% (inactive). Also, the inhibition in test [4] was -6.58% (inactive); in test [5] it was 2.58% (inactive).

On to `C=C(C)C1Cc2c(C)nn(-c3nc(C)cc(C)n3)c2C1` (configuration not stated), for which the viability in test [1] is 105% (inactive); in test [2] it was 71.7% (inactive); in test [3] (setting [7]) it was 73.7%; in test [3] (setting [8]), 52.3%. Also, the differential viability (reversal) in test [3] (H69AR cells + 2 uM doxorubicin) is -21.4% (inactive). The values for the inhibition in test [4] and in test [5] were -6.58% (inactive) and 13.4% (inactive), respectively.

On to `O=C(CN(c1ccc(F)cc1)S(=O)(=O)c1ccc2c(c1)OCCO2)Nc1cccnc1`, for which the viability is 77% (inactive) in test [1]; 89.5% (inactive) in test [2]; 100% (inactive) in test [6]; 101% in test [3] (setting [7]); 100% in test [3] (setting [8]). Moreover, the differential viability (reversal) in test [3] (H69AR cells + 2 uM doxorubicin) was -0.85% (inactive). Moreover, the inhibition in test [4] is -8.77% (inactive); in test [5] it was -3.82% (inactive).

Regarding `CC(=N\O)/C(CN(C)C)=N/O`, the viability in test [1] is 97% (inactive); in test [2], 88.7% (inactive); in test [6], 91.5% (inactive); in test [3] (setting [7]), 97.9%; in test [3] (setting [8]), 91.5%. In addition, the differential viability (reversal) in test [3] (H69AR cells + 2 uM doxorubicin) was -6.4% (inactive). In addition, the inhibition in test [4] was -1.78% (inactive); in test [5] it was 25.6% (inactive).

As to `O=C(C1CCCCC1)N1CCC(c2nc3c(nnn3Cc3ccccc3Cl)c(=O)[nH]2)CC1`, the viability in test [1] was 90% (inactive); in test [2] it was 83.6% (inactive); in test [6], 73.9% (inactive). Further, the inhibition in test [4] was -3.24% (inactive); in test [5], -9.27% (inactive).

Take `CC(C)(C)c1ccc(C(O)CCCN2CCC(C(O)(c3ccccc3)c3ccccc3)CC2)cc1` (configuration not stated): the viability in test [1] is 91% (inactive); in test [2] it was 1.7% (active); in test [3] (setting [7]), 1.16%; in test [3] (setting [8]), 1.54%. In test [3] (H69AR cells + 2 uM doxorubicin), the differential viability (reversal) was 0.38% (inactive). Also, the inhibition in test [4] is -1.95% (inactive); in test [5], -1% (inactive).

As to `CCc1ccc(NC(=O)CS(=O)CC(=O)NC(C)CCc2ccco2)cc1` (configuration not stated), the viability in test [1] is 120% (inactive); in test [2] it was 93.1% (inactive); in test [6] it was 106% (inactive); in test [3] (setting [7]), 94.3%; in test [3] (setting [8]) it was 106%. Besides, the differential viability (reversal) in test [3] (H69AR cells + 2 uM doxorubicin) is 11.5% (inactive). Moreover, the inhibition in test [4] was -1.56% (inactive); in test [5], -4.59% (inactive).

For `COc1ccc(C)cc1-n1c(N)c(C#N)c(C#N)c1-c1ccc(OC)c(OC)c1OC`, the viability was 97% (inactive) in test [1], 68.7% (inactive) in test [2] and 72.9% (inactive) in test [6]. In addition, the figures for the inhibition in test [4] and in test [5] were -3.51% (inactive) and -1.31% (inactive), respectively.

For `CCCCCCCCCCCCCCCC(O)C(N)CO` (configuration not stated), the viability in test [1] is 60% (inactive); in test [2], 2.65% (active); in test [3] (setting [7]), 1.44%; in test [3] (setting [8]) it was 1.42%. The differential viability (reversal) in test [3] (H69AR cells + 2 uM doxorubicin) is -0.02% (inactive).

Regarding `C1CCC(C(CC2CCCCN2)C2CCCCC2)CC1` (configuration not stated), the viability in test [1] was 2% (active); in test [2], 2.58% (active); in test [3] (setting [7]), 1.26%; in test [3] (setting [8]), 1.55%. The differential viability (reversal) in test [3] (H69AR cells + 2 uM doxorubicin) was 0.29% (inactive).

As to `CC1=C(C(=O)Nc2ccccc2C)C2(CCCC2)C(C(N)=O)C(=O)N1` (configuration not stated), the viability is 114% (inactive) in test [1]; 81.7% (inactive) in test [2]; 90% (inactive) in test [6]; 88.4% in test [3] (setting [7]); 90% in test [3] (setting [8]). Besides, in test [3] (H69AR cells + 2 uM doxorubicin), the differential viability (reversal) is 1.6% (inactive). Besides, the inhibition was 0.96% (inactive) in test [4] and 0% (inactive) in test [5].

For `Cc1cc(C(=O)COc2cccc3cccnc23)c(C)n1C`, the viability is 95% (inactive) in test [1], 80.9% (inactive) in test [2], 70.8% in test [3] (setting [7]) and 59.1% in test [3] (setting [8]). Besides, the differential viability (reversal) in test [3] (H69AR cells + 2 uM doxorubicin) is -11.7% (inactive). Moreover, the figures for the inhibition in test [4] and in test [5] were -2.67% (inactive) and -3.64% (inactive), respectively.

As for `Cc1ccc(C2C(C(=O)c3sc(C)nc3C)=C(O)C(=O)N2CCN(C)C)o1` (configuration not stated), the viability in test [1] was 93% (inactive); in test [2] it was 114% (inactive); in test [6] it was 103% (inactive); in test [3] (setting [7]), 99.1%; in test [3] (setting [8]), 103%. Moreover, the differential viability (reversal) in test [3] (H69AR cells + 2 uM doxorubicin) was 3.58% (inactive). Moreover, the inhibition in test [4] was -3.65% (inactive); in test [5], 0% (inactive).

As to `CCOC(=O)N1CCC(n2c(SCC(=O)NCc3ccco3)nc3ccsc3c2=O)CC1`, the viability in test [1] is 81% (inactive); in test [2], 88.3% (inactive); in test [6] it was 78.5% (inactive). Further, the values for the inhibition in test [4] and in test [5] were -3.55% (inactive) and 2.67% (inactive), respectively.

As to `C=CCc1ccccc1OCC(O)CNC(C)C` (configuration not stated), the viability was 82% (inactive) in test [1]; 70.1% (inactive) in test [2]; 91.3% (inactive) in test [6]; 100% in test [3] (setting [7]); 91.3% in test [3] (setting [8]). Besides, in test [3] (H69AR cells + 2 uM doxorubicin), the differential viability (reversal) is -8.68% (inactive). In addition, the figures for the inhibition in test [4] and in test [5] were -2.34% (inactive) and 1.67% (inactive), respectively.

As for `CC1Cc2ccccc2N1CC(=O)NC(=O)NCc1ccco1` (configuration not stated), the viability is 85% (inactive) in test [1], 89.6% (inactive) in test [2], 70.1% in test [3] (setting [7]) and 39.9% in test [3] (setting [8]). In addition, the differential viability (reversal) in test [3] (H69AR cells + 2 uM doxorubicin) was -30.2% (inactive). Moreover, the inhibition in test [4] is -0.27% (inactive); in test [5] it was 2.36% (inactive).

As for `CCOc1cc2[nH]c(=O)n(CCCCC(=O)NCc3ccco3)c(=O)c2cc1OCC`, the viability was 88% (inactive) in test [1]; 90.7% (inactive) in test [2]; 82.5% (inactive) in test [6]; 95.3% in test [3] (setting [7]); 82.5% in test [3] (setting [8]). In addition, the differential viability (reversal) in test [3] (H69AR cells + 2 uM doxorubicin) was -12.7% (inactive). Moreover, the inhibition in test [4] is -2.34% (inactive); in test [5] it was 1.97% (inactive).

`CC1CCCC(C)N1CCNC(=O)C1CCN(S(=O)(=O)N2CCCCC2)CC1` (configuration not stated): the viability in test [1] is 93% (inactive); in test [2] it was 110% (inactive); in test [6], 104% (inactive); in test [3] (setting [7]), 90.7%; in test [3] (setting [8]), 104%. Also, the differential viability (reversal) in test [3] (H69AR cells + 2 uM doxorubicin) was 13.1% (inactive). For the same molecule, the inhibition in test [4] was -1.2% (inactive); in test [5], -2.55% (inactive).

For the molecule `O=C(CN1C(=O)CC(c2ccco2)Sc2ccccc21)Nc1ccc2c(c1)OCCO2` (configuration not stated), the viability is 130% (inactive) in test [1]; 99% (inactive) in test [2]; 76.9% (inactive) in test [6]; 75.1% in test [3] (setting [7]); 76.9% in test [3] (setting [8]). In addition, the differential viability (reversal) in test [3] (H69AR cells + 2 uM doxorubicin) was 1.83% (inactive). In addition, the figures for the inhibition in test [4] and in test [5] were -2.76% (inactive) and -0.16% (inactive), respectively.
